Assays:
Bio-PepK-StA [1] = type: binding; details: C-terminal truncation of Fluo-PepE, Fig. 3A
Outline: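 Fluorescein-labelled PepE variants truncated at the C-terminus (50 nM in water) were mixed 1:1 with serial dilutions of biotin-PepK/streptavidin complex starting at 20 μM. No activation was used. Fluorescence polarization was measured after 30 min (485 nm excitation, 535 nm emission). The read-out was the Δpolarization relative to samples without biotinylated peptide/streptavidin.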

Env(wt) = assay: Bind&Bite reaction with Env; set-up: species or system HIV-1; details: DMEM with 10% FCS
Outline: (§1)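 Env trimers (wild-type or C-terminal G4S-PepK fusion) were expressed in FreeStyle 293-F cells and lectin-purified. Biotinylated PepE was either activated in situ (7.1 μM with 71 μM EDC and 177.5 μM NHS, 30 min RT) or used as pre-activated, HPLC-purified NHS ester. It was added 1:10 to Env at 71 nM final in DMEM/10% FCS, giving final peptide 710, 71, 7.1 or 0.71 nM. Mixtures were incubated 30 min RT, run on reducing 10% SDS-PAGE, and blotted. Blots were probed with streptavidin-HRP or goat anti-gp120/anti-goat HRP, with ECL detection.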

Env-PepK = assay: Bind&Bite reaction with Env-PepK in DMEM/10% FCS, SDS-PAGE and Western Blot; set-up: species or system HIV-1; details: Env-PepK 71 nM in DMEM with 10% FCS; 30 min RT; streptavidin-HRP blot
Outline: as §1

Bio-PepK-StA [2] = assay: Flupol binding assay after Bind&Bite reaction; details: covalently stabilized by Bind&Bite, Fig. 3B
Outline: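 Equal volumes were mixed with serially diluted biotin-PepK/streptavidin complex starting at 20 μM. Fluorescence polarization was read after 30 min (ex 485/em 535 nm). The read-out was Δpolarization versus samples without biotinylated peptide/streptavidin.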

Substance | affinity of the non-covalent interaction with full-length PepK (Bio-PepK-StA [1]) | other results
Fluo-Aoa-EIAALEREIAALEREIAALE-NH2 [PepE(-1C)] | very similar to full-length PepE | –
Ac-EIAALEREIAALEREIAALER-Aoa-Aoa-Lys(Bio)-NH2 [PepE-Bio] | – | off-target reaction with other components of the medium, in situ activated (Env(wt); in situ activated (EDC/NHS), Fig. 4C): considerable off-target reaction; off-target reactions, pre-activated, purified (Env(wt); pre-activated, purified PepE-Bio, Fig. 4D): largely eliminated; reaction with the PepK tag of Env-PepK (Env-PepK): selective reaction

More lines, main results first:

affinity of the non-covalent interaction with full-length PepK (Bio-PepK-StA [1]) | Substance | other results
very similar to full-length PepE | Fluo-Aoa-EIAALEREIAALEREIAAL-NH2 [PepE(-2C)] | –
complete loss of binding | Fluo-Aoa-EIAALEREIAALER-NH2 [PepE(-7C)] | concentrations at which the peptide binds to full-length PepK (Bio-PepK-StA [2]): submicromolar
complete loss of binding | Fluo-Aoa-EIAALEREIAALERE-NH2 [PepE(-6C)] | –

— paper PMC10549240 (RSC Chemical Biology, 2023)
